Experimental data taken from ChEMBL document CHEMBL1649081, “Arylpiperazines for management of benign prostatic hyperplasia: design, synthesis, quantitative structure-activity relationships, and pharmacokinetic studies” (J Med Chem, 2011).
Where “and” joins values, the source holds several entries; their conditions need not be identical. Equal values may be shown once. Calls of active or inactive are those of the source. No cut-off for these calls is given here.

Tests used:
[1] = (§1) […] in Sprague-Dawley rat model […] assessed as reduction in prostate weight at 10 mg/k, po administered daily for 21 days measured after 24 hrs post last dose; format: functional
Procedure, shortened: (§2)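 Adult mature Sprague-Dawley rats (n = 5) received an oral 10.0 mg/kg dose as a water/gum acacia suspension daily for 21 days. Controls received vehicle, and a reference antiandrogen served as positive control. At autopsy 24 h after the last dose, prostates were dissected and weighed.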

[2] = system: Cancer cell lines; experiment: as §1; format: functional; procedure, shortened: as §2
[3] = system: LNCaP; experiment: Anticancer activity against human LNCAP cells assessed as change in PSA gene expression at 10 umol after 48 hrs by RT-PCR analysis; format: functional
Procedure, shortened: (§3)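 LNCaP cells (androgen-dependent human prostate cancer) were grown in RPMI-1640 with 10% FCS, 100 units/mL penicillin G and 100 μg/mL streptomycin on gelatin-coated plates. They were treated at 10 μmol for 48 h, with flutamide as positive control. PSA is reported as fold change relative to untreated control.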

[4] = system: LNCaP; experiment: Anticancer activity against human LNCAP cells assessed as change in PSA gene expression at 10 umol after 48 hrs by RT-PCR analysis relative to control; format: functional; procedure, shortened: as §3
[5] = target: T1, Estrogen receptor (Homo sapiens) (UniProt P03372); experiment: Induction of ERalpha in human LNCAP cells at 10 umol relative to control; format: cell-based
T1 sequence (whole entry): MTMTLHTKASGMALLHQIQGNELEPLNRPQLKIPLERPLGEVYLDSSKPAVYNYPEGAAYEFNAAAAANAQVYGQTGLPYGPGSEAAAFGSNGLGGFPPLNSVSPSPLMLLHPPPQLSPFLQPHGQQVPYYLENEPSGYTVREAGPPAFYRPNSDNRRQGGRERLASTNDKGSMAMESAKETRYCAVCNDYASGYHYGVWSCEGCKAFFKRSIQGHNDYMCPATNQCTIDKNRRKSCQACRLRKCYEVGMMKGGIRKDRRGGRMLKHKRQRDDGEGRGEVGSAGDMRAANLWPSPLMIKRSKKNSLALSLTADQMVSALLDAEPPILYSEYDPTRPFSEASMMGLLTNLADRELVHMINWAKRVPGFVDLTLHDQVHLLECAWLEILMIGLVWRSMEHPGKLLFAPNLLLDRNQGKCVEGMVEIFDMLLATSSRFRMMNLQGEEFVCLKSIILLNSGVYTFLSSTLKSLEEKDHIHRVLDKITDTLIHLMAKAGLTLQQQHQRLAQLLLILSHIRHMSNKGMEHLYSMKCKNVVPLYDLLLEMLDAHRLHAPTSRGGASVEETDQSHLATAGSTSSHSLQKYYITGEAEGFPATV
Procedure, shortened: (§4)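 LNCaP cells were grown in RPMI-1640 with 10% FCS, penicillin and streptomycin on gelatin-coated plates to 80% confluence, then treated at 10.0 μmol for 24 h, with flutamide as comparator. Total RNA was extracted with Trireagent, and ER-α/ER-β mRNA was measured by real-time PCR. Results are fold change versus control, mean ± SE of three values.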

[6] = target: Estrogen receptor beta (Homo sapiens) (UniProt Q92731); experiment: Induction of ERbeta in human LNCAP cells at 10 umol relative to control; format: cell-based; procedure, shortened: as §4
[7] = Ratio of drug level in serum to prostate in Sprague-Dawley rat at 10 mg/kg, po administered as single dos; format: ADME, organism-based, Prostate gland; design: dose 10 mg/kg, route oral; conditions: in vivo
Procedure, shortened: (§5)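 Male Sprague-Dawley rats were fasted overnight (12-16 h) and given a single oral 10 mg/kg dose, n = 3 per time point. Animals were killed at intervals up to 24 h and serum, prostate and hypothalamus collected; hypothalamus was pooled from three rats. Analysis was by HPLC (0.01 M sodium acetate pH 6.0/acetonitrile 30:70; LLOQ 10 ng/mL), with noncompartmental parameters.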

[8] = Tmax in Sprague-Dawley rat hypothalamus at 10 mg/kg, po administered as single dose after 1 hr; format: ADME, organism-based; design: dose 10 mg/kg, route oral; procedure, shortened: as §5
[9] = Mean residence time in Sprague-Dawley rat prostate gland at 10 mg/kg, po administered as single dose; format: ADME, organism-based; design: dose 10 mg/kg, route oral; procedure, shortened: as §5
[10] = Cmax in Sprague-Dawley rat hypothalamus at 10 mg/kg, po administered as single dose after 1 hr; format: ADME, organism-based; design: dose 10 mg/kg, route oral; procedure, shortened: as §5
[11] = Tmax in Sprague-Dawley rat prostate gland at 10 mg/kg, po administered as single dose after 1 hr; format: ADME, organism-based; design: dose 10 mg/kg, route oral; procedure, shortened: as §5
[12] = Cmax in Sprague-Dawley rat prostate gland at 10 mg/kg, po administered as single dose after 1 hr; format: ADME, organism-based; design: dose 10 mg/kg, route oral; procedure, shortened: as §5
[13] = Mean residence time in Sprague-Dawley rat hypothalamus at 10 mg/kg, po administered as single dose; format: ADME, organism-based; design: dose 10 mg/kg, route oral; procedure, shortened: as §5
[14] = Tmax in Sprague-Dawley rat hypothalamus at 10 mg/kg, po administered as single dose after 2 hrs; format: ADME, organism-based; design: dose 10 mg/kg, route oral; procedure, shortened: as §5
[15] = Cmax in Sprague-Dawley rat serum at 10 mg/kg, po administered as single dose after 1 hr; format: ADME, organism-based; design: dose 10 mg/kg, route oral; procedure, shortened: as §5
[16] = Cmax in Sprague-Dawley rat prostate gland at 10 mg/kg, po administered as single dose after 2 hrs; format: ADME, organism-based; design: dose 10 mg/kg, route oral; procedure, shortened: as §5
[17] = Mean residence time in Sprague-Dawley rat serum at 10 mg/kg, po administered as single dose; format: ADME, organism-based; design: dose 10 mg/kg, route oral; procedure, shortened: as §5
[18] = system: Serum; experiment: Clearance in Sprague-Dawley rat serum at 10 mg/kg, po administered as single dose; format: ADME, organism-based; design: dose 10 mg/kg, route oral; conditions: in vivo; procedure, shortened: as §5
[19] = target: T1, Estrogen receptor (Homo sapiens); experiment: Induction of ERalpha in human prostate cells at 10 umol relative to control; format: cell-based
Procedure, shortened: (§6)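 ER-α and ER-β mRNA were measured by real-time PCR in two cell types: primary BPH-derived human stromal cells (passages 4-6; DMEM/Ham's F-12, 10% FCS) and LNCaP cells (RPMI-1640, 10% FCS, gelatin-coated). Cells at 80% confluence were treated with 10.0 μmol for 24 h, then total RNA was extracted. Results are fold change versus control, mean ± SE of three values.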

[20] = Cmax in Sprague-Dawley rat serum at 10 mg/kg, po administered as single dose after 2 hrs; format: ADME, organism-based; design: dose 10 mg/kg, route oral; procedure, shortened: as §5
[21] = AUC (0 to t) in Sprague-Dawley rat prostate gland at 10 mg/kg, po administered as single dose; format: ADME, organism-based; design: dose 10 mg/kg, route oral; conditions: in vivo; procedure, shortened: as §5
[22] = system: Hypothalamus; experiment: AUC (0 to t) in Sprague-Dawley rat hypothalamus at 10 mg/kg, po administered as single dose; format: ADME, organism-based; design: dose 10 mg/kg, route oral; conditions: in vivo; procedure, shortened: as §5
[23] = Cmax in Sprague-Dawley rat hypothalamus at 10 mg/kg, po administered as single dose after 2 hrs; format: ADME, organism-based; design: dose 10 mg/kg, route oral; procedure, shortened: as §5
[24] = Tmax in Sprague-Dawley rat serum at 10 mg/kg, po administered as single dose after 1 hr; format: ADME, organism-based; design: dose 10 mg/kg, route oral; procedure, shortened: as §5
[25] = Tmax in Sprague-Dawley rat prostate gland at 10 mg/kg, po administered as single dose after 2 hrs; format: ADME, organism-based; design: dose 10 mg/kg, route oral; procedure, shortened: as §5
[26] = Tmax in Sprague-Dawley rat serum at 10 mg/kg, po administered as single dose after 2 hrs; format: ADME, organism-based; design: dose 10 mg/kg, route oral; procedure, shortened: as §5
[27] = system: Serum; experiment: AUC (0 to t) in Sprague-Dawley rat serum at 10 mg/kg, po administered as single dose; format: ADME, organism-based; design: dose 10 mg/kg, route oral; conditions: in vivo; procedure, shortened: as §5
[28] = Ratio of drug level in hypothalamus to prostate in Sprague-Dawley rat at 10 mg/kg, po administered as single dos; format: ADME, organism-based; design: dose 10 mg/kg, route oral; conditions: in vivo; procedure, shortened: as §5
[29] = target: Estrogen receptor beta (Homo sapiens) (UniProt Q92731); experiment: Induction of ERbeta in human prostate cells at 10 umol relative to control; format: cell-based; procedure, shortened: as §6

Sequence of Estrogen receptor beta (Homo sapiens) (Q92731 whole entry): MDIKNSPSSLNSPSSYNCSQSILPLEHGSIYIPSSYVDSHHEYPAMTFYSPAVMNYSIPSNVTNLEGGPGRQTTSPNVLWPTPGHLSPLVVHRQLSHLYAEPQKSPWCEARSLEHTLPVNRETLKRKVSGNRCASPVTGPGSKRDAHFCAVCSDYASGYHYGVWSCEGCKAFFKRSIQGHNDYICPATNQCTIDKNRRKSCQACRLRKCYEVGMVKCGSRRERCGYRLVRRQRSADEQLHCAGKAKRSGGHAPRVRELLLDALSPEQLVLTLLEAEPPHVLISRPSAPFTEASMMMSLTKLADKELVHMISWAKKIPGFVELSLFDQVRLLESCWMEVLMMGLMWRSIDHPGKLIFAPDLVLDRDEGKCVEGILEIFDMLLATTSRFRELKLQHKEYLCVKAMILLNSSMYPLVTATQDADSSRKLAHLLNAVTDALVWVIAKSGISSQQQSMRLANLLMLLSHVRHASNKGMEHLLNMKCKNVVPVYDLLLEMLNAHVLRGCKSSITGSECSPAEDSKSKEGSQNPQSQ

O=[N+]([O-])c1ccc(CN2CCN(c3cccc(C(F)(F)F)c3)CC2)cc1
inhibition (INH) [1]: 15%

O=[N+]([O-])c1ccc(N2CCN(c3ccccn3)CC2)cc1
inhibition (INH) [1]: 15% and 24%

O=[N+]([O-])c1ccc(N2CCN(c3ncccn3)CC2)c(C(F)(F)F)c1
inhibition (INH) [1]: 15% and 24%

O=[N+]([O-])c1ccccc1N1CCN(c2cccc(Cl)c2)CC1
Activity [2]: inactive

O=C(c1ccccc1[N+](=O)[O-])N1CCN(c2cccc(C(F)(F)F)c2)CC1
inhibition (INH) [1]: 15%

CC(C)C(=O)Nc1ccc([N+](=O)[O-])c(C(F)(F)F)c1 [FLUTAMIDE]
inhibition (INH) [3]: 99% | fold change (FC) [4]: 0.01 | fold change (FC) [5]: 11 | fold change (FC) [6]: 14

O=[N+]([O-])c1ccccc1N1CCN(c2cccc(C(F)(F)F)c2)CC1
Activity [2]: inactive

O=[N+]([O-])c1cc(C(F)(F)F)ccc1N1CCN(c2ccccn2)CC1
inhibition (INH) [1]: 15%

O=[N+]([O-])c1cc(C(F)(F)F)ccc1N1CCN(c2cccc(Cl)c2)CC1
inhibition (INH) [1]: 15%

O=[N+]([O-])c1ccc(N2CCN(c3cccc(C(F)(F)F)c3)CC2)c(C(F)(F)F)c1
inhibition (INH) [3]: 90% | Ratio [7]: 0.13 | Tmax [8]: 1 h | MRT [9]: 11 h | Cmax [10]: 99.5 ng/g | fold change (FC) [4]: 0.106 | Tmax [11]: 1.5 h | Cmax [12]: 442 ng/g | MRT [13]: 11.6 h | Tmax [14]: 2 h | Cmax [15]: 106 ng/mL | Cmax [16]: 365 ng/g | MRT [17]: 6.97 h | fold change (FC) [5]: 11 | CL [18]: 0.17 mL/min/kg | fold change (FC) [19]: 3 | Cmax [20]: 139 ng/mL | AUC [21]: 5650 ng·h/g | AUC [22]: 2000 ng·h/g | Cmax [23]: 124 ng/g | Tmax [24]: 0.5 h | Tmax [25]: 6 h | Tmax [26]: 2 h | AUC [27]: 712 ng·h/mL | Ratio [28]: 0.35 | fold change (FC) [29]: 6 | inhibition (INH) [1]: 15% and 24% | fold change (FC) [6]: 16

O=C(c1ccc(C(F)(F)F)cc1)N1CCN(c2cccc(C(F)(F)F)c2)CC1
inhibition (INH) [1]: 15%

O=C(c1ccccc1)N1CCN(c2ccccn2)CC1
inhibition (INH) [1]: 10%

O=[N+]([O-])c1ccc(N2CCN(c3ccc(F)cc3)CC2)c(C(F)(F)F)c1
inhibition (INH) [1]: 15% and 24%

O=[N+]([O-])c1ccccc1N1CCN(c2ccccn2)CC1
inhibition (INH) [1]: 15%

O=[N+]([O-])c1ccc(CN2CCN(c3ncccn3)CC2)cc1
inhibition (INH) [1]: 15% and 24%

O=C(c1ccccc1[N+](=O)[O-])N1CCN(c2ccccn2)CC1
inhibition (INH) [1]: 15%

O=[N+]([O-])c1cc(C(F)(F)F)ccc1N1CCN(c2ncccn2)CC1
inhibition (INH) [1]: 15% and 24%

O=C(c1ccc(C(F)(F)F)cc1)N1CCN(c2cccc(Cl)c2)CC1
inhibition (INH) [1]: 10%

O=C(c1ccccc1)N1CCN(c2cccc(Cl)c2)CC1
inhibition (INH) [1]: 10%

O=[N+]([O-])c1ccc(CN2CCN(c3ccccn3)CC2)cc1
inhibition (INH) [1]: 15%

O=[N+]([O-])c1ccc(CN2CCN(c3cccc(Cl)c3)CC2)cc1
inhibition (INH) [1]: 15%

O=C(c1ccccc1)N1CCN(c2ncccn2)CC1
inhibition (INH) [1]: 10%

O=C(c1ccccc1)N1CCN(c2cccc(C(F)(F)F)c2)CC1
inhibition (INH) [1]: 15%

O=[N+]([O-])c1ccc(N2CCN(c3ccccn3)CC2)c(C(F)(F)F)c1
inhibition (INH) [1]: 15% and 24%

O=[N+]([O-])c1cc(C(F)(F)F)ccc1N1CCN(c2ccc(F)cc2)CC1
inhibition (INH) [1]: 15%

O=[N+]([O-])c1ccc(N2CCN(c3cccc(Cl)c3)CC2)c(C(F)(F)F)c1
inhibition (INH) [1]: 15% and 24%

O=C(c1ccc(C(F)(F)F)cc1)N1CCN(c2ccccn2)CC1
inhibition (INH) [1]: 15%

O=[N+]([O-])c1cc(C(F)(F)F)ccc1N1CCN(c2cccc(C(F)(F)F)c2)CC1
inhibition (INH) [1]: 15% and 24%
